# Measured values: publication PMC11310375 (EJNMMI Radiopharmacy and Chemistry, 2024)
# Experiments:
# [1] = tested on: HeLa cells; assay: Caspase activity assay with fluorogenic substrate Ac-DEVD-AMC in cell lysates; assay type: cell-based, human; conditions: HeLa cells treated with STS
# Summary of the method: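 HeLa cells were seeded at 0.3×10^6 per well in supplemented DMEM at 37 °C, 5% CO₂. […] Cells were lysed in hypotonic PIPES/NP-40 buffer pH 7.4 on ice. Lysate (20 μg protein) was incubated with 50 μM Ac-DEVD-AMC in 100 μL caspase buffer for 1 h at 37 °C. AMC fluorescence (ex 360/em 460) was converted to pmol by free-AMC standard curve; mean of three.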
# [2] = biological target: T1, caspase-3 (Homo sapiens, UniProt P42574); assay: Biochemical inhibition assay, kinact/Ki with AMAC substrate; conditions: AMAC-substrates, N = 4
# T1 sequence (P42574 29-175 limits assumed): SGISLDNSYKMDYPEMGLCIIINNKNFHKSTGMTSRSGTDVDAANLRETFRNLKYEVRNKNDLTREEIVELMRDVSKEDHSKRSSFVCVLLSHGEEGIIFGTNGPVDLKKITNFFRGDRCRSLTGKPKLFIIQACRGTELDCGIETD
# T1 sequence (P42574 176-277 limits assumed): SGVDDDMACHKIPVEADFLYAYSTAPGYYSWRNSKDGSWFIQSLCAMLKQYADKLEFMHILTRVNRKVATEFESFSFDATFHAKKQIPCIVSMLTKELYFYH
# Summary of the method: (§1)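 Continuous fluorogenic inactivation assay with Ac-DEVD-AMAC at 100 μM final. Final enzyme concentrations were 1 nM caspase-3 and 5 nM caspase-7. Enzyme was added to substrate plus inhibitor, and fluorescence (ex 320/em 460) was read immediately. Progress curves were fit to F = -[v₀(1-exp(-kobst))/kobs-Fmax] to give kinact and Ki.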
# [3] = biological target: T2, caspase-6 (Homo sapiens, UniProt P55212); assay: Biochemical inhibition assay, kinact/Ki with AMAC substrate; conditions: AMAC-substrates, N = 4
# T2 sequence (P55212 24-179 limits assumed): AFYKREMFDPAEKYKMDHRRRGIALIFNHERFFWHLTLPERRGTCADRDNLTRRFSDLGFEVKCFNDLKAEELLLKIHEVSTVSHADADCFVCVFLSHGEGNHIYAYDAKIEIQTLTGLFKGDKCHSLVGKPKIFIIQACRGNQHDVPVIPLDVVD
# T2 sequence (P55212 194-293 limits assumed): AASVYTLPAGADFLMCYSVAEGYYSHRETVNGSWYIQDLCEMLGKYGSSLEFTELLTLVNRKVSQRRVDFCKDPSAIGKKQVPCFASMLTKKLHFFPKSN
# Summary of the method: (§2)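 Caspase-8 (25 nM), caspase-9 (100 nM) and caspase-10 (20 nM) used Ac-IETD-AMAC; caspase-9 and caspase-10 buffers also had 0.7 M sodium citrate. Caspase-6 (25 nM) used Ac-VEID-AMAC. Fluorescence (ex 320/em 460) was read immediately, and progress curves were fit for kinact and Ki.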
# [4] = biological target: T3, caspase-7 (Homo sapiens, UniProt P55210); assay: Biochemical inhibition assay, kinact/Ki with AMAC substrate; conditions: AMAC-substrates, N = 4
# T3 sequence (P55210 24-198 limits assumed): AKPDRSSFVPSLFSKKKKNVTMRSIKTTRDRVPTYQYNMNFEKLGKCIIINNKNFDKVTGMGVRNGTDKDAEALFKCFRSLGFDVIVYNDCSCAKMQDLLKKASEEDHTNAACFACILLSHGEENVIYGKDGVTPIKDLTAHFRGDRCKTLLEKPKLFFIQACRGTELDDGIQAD
# T3 sequence (P55210 207-303 limits assumed): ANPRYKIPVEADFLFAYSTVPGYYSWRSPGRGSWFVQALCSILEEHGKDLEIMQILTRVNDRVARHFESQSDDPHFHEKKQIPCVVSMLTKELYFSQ
# Summary of the method: as §1
# [5] = biological target: caspase-8 (Homo sapiens, UniProt Q14790); assay: Biochemical inhibition assay, kinact/Ki with AMAC substrate; conditions: AMAC-substrates, N = 4
# caspase-8, sequence (Q14790 217-374 limits assumed): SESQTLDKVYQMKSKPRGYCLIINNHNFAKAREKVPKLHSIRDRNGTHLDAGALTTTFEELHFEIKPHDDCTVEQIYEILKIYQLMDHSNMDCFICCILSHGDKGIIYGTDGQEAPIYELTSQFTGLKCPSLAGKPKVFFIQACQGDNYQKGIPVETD
# caspase-8, sequence (Q14790 385-479 limits assumed): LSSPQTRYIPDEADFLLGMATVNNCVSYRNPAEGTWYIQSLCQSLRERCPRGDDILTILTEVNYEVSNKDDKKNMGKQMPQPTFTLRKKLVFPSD
# Summary of the method: as §2
# [6] = biological target: T4, caspase-9 (Homo sapiens, UniProt P55211); assay: as above; conditions: AMAC-substrates, N = 4
# T4 sequence (P55211 1-315 limits assumed): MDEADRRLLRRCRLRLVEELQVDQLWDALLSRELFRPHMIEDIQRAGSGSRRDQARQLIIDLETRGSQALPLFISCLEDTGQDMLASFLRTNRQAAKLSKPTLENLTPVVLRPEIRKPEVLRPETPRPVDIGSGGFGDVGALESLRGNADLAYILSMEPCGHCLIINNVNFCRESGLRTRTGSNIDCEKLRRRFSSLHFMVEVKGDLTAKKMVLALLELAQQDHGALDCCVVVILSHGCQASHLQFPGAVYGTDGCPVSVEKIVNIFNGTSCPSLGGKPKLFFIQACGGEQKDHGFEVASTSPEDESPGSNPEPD
# T4 sequence (P55211 331-416 limits assumed): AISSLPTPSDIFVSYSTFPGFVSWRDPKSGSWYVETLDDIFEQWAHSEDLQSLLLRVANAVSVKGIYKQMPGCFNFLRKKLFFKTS
# Summary of the method: as §2
# [7] = biological target: T5, caspase-10 (Homo sapiens, UniProt Q92851); assay: as above; conditions: AMAC-substrates, N = 4
# T5 sequence (Q92851 220-415 limits assumed): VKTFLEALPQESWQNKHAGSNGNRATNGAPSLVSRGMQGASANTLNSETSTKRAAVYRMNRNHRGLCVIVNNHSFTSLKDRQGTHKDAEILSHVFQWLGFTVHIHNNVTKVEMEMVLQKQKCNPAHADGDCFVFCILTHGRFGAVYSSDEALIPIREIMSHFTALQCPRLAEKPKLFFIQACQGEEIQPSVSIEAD
# T5 sequence (Q92851 416-521 limits assumed): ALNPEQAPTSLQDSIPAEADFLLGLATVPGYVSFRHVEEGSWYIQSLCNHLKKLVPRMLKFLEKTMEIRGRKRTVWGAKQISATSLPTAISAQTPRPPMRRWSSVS
# Summary of the method: as §2
# [8] = biological target: T1, caspase-3; assay: Biochemical inhibition assay, kinact/Ki with Ac-DEVD-AMC substrate
# Summary of the method: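 Ac-DEVD-AMC was 50 µM final and inhibitor 20 to 80 nM final. Reference inhibitor Ac-ATS010-KE was run alongside. kinact/Ki was derived as for the AMAC assay.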
# [9] = biological target: T1, caspase-3; conditions: ref Solania et al. [2019]; cited from earlier work
# [10] = tested on: Jurkat cells; conditions: ref Solania et al. [2019]; cited from earlier work
# [11] = tested on: COLO205 tumours; assay: Caspase activity in tumour homogenates with fluorogenic substrate; assay type: in vivo, CD1^−/− nude mice; conditions: 24 h after treatment
# Summary of the method: (§3)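 Female CD1 nude mice bore subcutaneous hind-leg xenografts: COLO205 at 2×10⁶ cells, HT29 at 10×10⁶. At about 200 mm³, mice received conatumumab or IgG1 isotype, 1.5 mg/kg i.p. Tumours were taken 24 h later and homogenised. Homogenate (20 μg protein) was incubated with 50 μM Ac-DEVD-AMC in caspase buffer, 1 h, 37 °C. AMC (ex 360/em 460) was quantified in pmol against a free-AMC standard; N = 3.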
# [12] = tested on: HT29 tumours; assay: as above; assay type: in vivo, CD1^−/− nude mice; conditions: 24 h after treatment
# Summary of the method: as §3
compound,measurement,setting,value
"CN[C@@H]1C[C@H]2O[C@@](C)([C@@H]1OC)n1c3ccccc3c3c4c(c5c6ccccc6n2c5c31)C(=O)NC4 [STS, staurosporine]",AMC liberation (caspase activity),[1],1598 ± 444 pmol AMC
"Ac-3Pal-Asp-Phe(F5)-Phe-Asp-KE [Ac-ATS010-KE, reference compound]",kinact/Ki C3,[2],1.7e+06 M⁻¹ s⁻¹
same,kinact/Ki C6,[3],300 M⁻¹ s⁻¹
same,kinact/Ki C7,[4],190000 M⁻¹ s⁻¹
same,kinact/Ki C8,[5],25000 M⁻¹ s⁻¹
same,kinact/Ki C9,[6],14000 M⁻¹ s⁻¹
same,kinact/Ki C10,[7],1000 M⁻¹ s⁻¹
same,kinact/Ki caspase-3,[8],46.48 ± 9.96 × 10^4.s^−1.M^−1
same,increase of kinact/Ki for caspase-3 over the DW3 sequence,[9],154 fold
same,protection from MegaFasL-induced apoptosis,[10],able to protect Jurkat cells from MegaFasL-induced apoptosis
"conatumumab: apoptosis-inducing therapy (Amgen) given to tumour-bearing mice, compared with IgG1 isotype control","caspase activity, liberated AMC",[11],"15,119 ± 761 pmol liberated AMC"
same,"caspase activity, liberated AMC",[12],679 ± 63 pmol liberated AMC
